# TLR9-MyD88 block – inhibitors of TLR9-MyD88 association in cells, primary screen, cell-based, CHO, BLA complementation, fluorescence. inhibition, % at 4.98 µM. CCF4 FRET ratio. actives 0.21% (n = 340,000). Toll-like receptor 9 (Homo sapiens) + Myeloid differentiation primary response protein …;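 active = inhibition above the mean over all tested compounds plus 3 SD, cut at about 21% in these data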;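 also: 0% = DMSO only wells and 100% = clavulanate BLA inhibitor control wells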
# B2AR ag – beta2AR agonists driving receptor internalization, primary screen, cell-based, FAP fluorogen, flow cytometry | Am2.2-beta2AR cells | response, % (concentration not given with the values) | actives 0.43% (n = 340,000) | AID 504454, 2011;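 active = response above a set limit, near 3 SD of response in nonfluorescent compounds, cut at about 42% in these data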
# TLR4 MyD88 comp – inhibitors of TLR4-MyD88 association in cells, primary screen, cell-based, HeLa CL3-4, BLA complementation, FRET ratio. actives 0.18% (n = 200,000). HeLa CL3-4 TLR4/MyD88 BLA complementation. AID 861, 2007. inhibition, % at 8.4 µM; in the data active = inhibition above about 25%;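 also: 0% = vehicle and 100% = reference inhibitor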
# Dynein cargo inh – inhibitors of GR-EGFP nuclear translocation, primary screen, dynein cargo transport inhibitor project, imaging, high-content, 3617.4 mouse cells; actives 0.47% (n = 220,000); z-score, hits read low; test concentration mostly 20 µM; stimulated with dexamethasone, 1 µM; hits give low values; AID 1381, 2008;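 active = plate z-score of nuclear minus cytoplasmic receptor signal below a set negative limit, without overly bright fluorescence or cell loss, cut at about -3.5 in these data, passing the limit was not always enough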;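 also: z-score of nuclear minus cytoplasmic ring GR-EGFP intensity difference per well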
#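 Also added: dexamethasone, 1.0 µM final. Medium: tet-free, stripped-serum medium. Detection: fixed, Hoechst-stained cells imaged at 10x for EGFP. Read-out: nuclear-to-cytoplasmic GR-EGFP distribution per well. Times: induction 48 h, compound 1 h, agonist 30 min.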
# ABHD5 PLIN5 PPI – ABHD5-PLIN5 interaction inhibitors, primary screen, cell lysate, split luciferase complementation, luminescence. Perilipin-5 (Homo sapiens) + 1-acylglycerol-3-phosphate O-acyltransferase ABHD5 (Homo …. Split G. princeps luciferase complementation, 4 h. inhibition, % at 4 µM. actives 0.78% (n = 360,000). AID 602281, 2012;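 active = inhibition above the mean inhibition across every tested compound plus 3 SD, cut at about 22% in these data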;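 also: 0% = DMSO only wells and the 100% control is not disclosed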
# NOD2-RIPK2 inh – NOD2-RIPK2 binding disruptors in cells, primary screen, fluorescence, CHO cells, BLA complementation; CCF4 ratio; Receptor-interacting serine/threonine-protein kinase 2 (Homo sapiens), O43353; inhibition, % at 4.98 µM; actives 0.38% (n = 360,000); in the data active = inhibition above about 21%;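 also: 0% = vehicle only and 100% = reference blocker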
# Target sequence (O43353 whole entry, looked up): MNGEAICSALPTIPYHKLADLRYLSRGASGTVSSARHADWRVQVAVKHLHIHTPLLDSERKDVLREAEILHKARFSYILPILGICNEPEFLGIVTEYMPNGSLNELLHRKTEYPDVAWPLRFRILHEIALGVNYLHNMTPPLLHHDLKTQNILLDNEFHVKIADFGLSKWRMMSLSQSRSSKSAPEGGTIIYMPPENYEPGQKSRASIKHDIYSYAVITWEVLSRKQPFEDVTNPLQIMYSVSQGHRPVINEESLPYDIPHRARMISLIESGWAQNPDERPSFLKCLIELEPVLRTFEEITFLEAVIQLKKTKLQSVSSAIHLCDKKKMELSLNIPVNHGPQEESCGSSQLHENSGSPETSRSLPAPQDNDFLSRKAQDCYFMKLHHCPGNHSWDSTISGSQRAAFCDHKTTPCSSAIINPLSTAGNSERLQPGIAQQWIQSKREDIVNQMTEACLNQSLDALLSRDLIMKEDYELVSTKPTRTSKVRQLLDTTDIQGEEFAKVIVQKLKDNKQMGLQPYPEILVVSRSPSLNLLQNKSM
# Dynein inh conf – dynein cargo transport inhibitors, GR-EGFP translocation, confirmation, imaging, high-content imaging, GR-EGFP cells; calls only at 20 µM; 3617.4 GR-EGFP nuclear translocation imaging, dexamethasone-induced; actives 69% (n = 1,000); shares compounds with Dynein cargo inh;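 active = inhibition of receptor movement into the nucleus at or above a set limit in both runs, with normal cell brightness and cell count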;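 also: dexamethasone at 1 µM final in well for 30 min; nuclear minus cytoplasmic GR-EGFP mean intensity difference in channel 2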
# ABHD5-PLIN5 conf – ABHD5-PLIN5 interaction inhibitors, confirmation, biochemical, luminescence | AID 651612, 2012 | actives 67% (n = 2,200) | inhibition, % at 4 µM | shares compounds with ABHD5 PLIN5 PPI; in the data active = inhibition above about 23%;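 also: 0% = DMSO vehicle wells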
# HNF4 split-luc – HNF4 dimerization inhibitors, counter-screen for ABHD5-PLIN5 interaction inhibitor project, biochemical, split-luciferase complementation, luminescence. inhibition, % at 4 µM. actives 77% (n = 2,200). shares compounds with ABHD5 PLIN5 PPI. AID 651674, 2012;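 active = mean inhibition across replicate wells exceeding the computed hit threshold, cut at about 13% in these data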;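 also: light from luciferase halves that rejoin when HNF4 fusion proteins dimerize; 0% = DMSO only wells and the 100% control is not given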
# * marks the source's active call; other numbers are inactive results; i = inactive; ? = inconclusive; nt = no result shown; + = active, no number. In the library only some 1.6% were active in any assay of this set; here they are far more common.
SMILES,TLR9-MyD88 block,B2AR ag,TLR4 MyD88 comp,Dynein cargo inh,ABHD5 PLIN5 PPI,NOD2-RIPK2 inh,Dynein inh conf,ABHD5-PLIN5 conf,HNF4 split-luc
Cc1ccc(-n2nnnc2Sc2ccc(S(=O)(=O)NCCN(C)C)cc2[N+](=O)[O-])cc1,-2,36,10,-4*,31*,7,+,19,34*
COc1ccc(N2CCCC2=O)cc1S(=O)(=O)N1CCOCC1,-2,nt,nt,nt,4,2,nt,nt,nt
CC(C)(C)c1ccc(C(=O)CC(Sc2ccc(Cl)cc2)C(=O)O)cc1 (configuration not stated),-7,6,4,-4.6*,85*,14,+,54*,97*
COC(=O)c1cc2c(C)nn(-c3ccccc3)c2s1,6,1,-13,1.3,-4,2,nt,nt,nt
CC(C)(C)Cc1c(-c2ccco2)nc2ccc(Cl)cn12,nt,nt,nt,nt,15,-10,nt,nt,nt
CCOc1ccc(CCN2C(=S)N([C@@H](Cc3ccc(O)cc3)CN3CCC[C@@H]3CN3C(=S)NC[C@@H]3CC(C)C)C[C@@H]2Cc2ccccc2)cc1,nt,nt,nt,nt,19,-6,nt,nt,nt
CC(OC(=O)c1cccc(S(=O)(=O)N2CCCC2)c1)C(=O)NC1CCCCC1C (configuration not stated),-6,-3,nt,nt,9,2,nt,nt,nt
C=CCn1c(=O)c2ccccc2n2c(SCC(=O)NC)nnc12,-7,-6,nt,nt,-1,-12,nt,nt,nt
CC(=O)N(C1CC(C)C(C#N)(C#N)C1(C#N)C#N)N(C)C (configuration not stated),0,23,8,-6.8*,24*,19,+,52*,95*
Cc1[nH]c2ccccc2c(=O)c1C(=O)/C=C/c1ccccc1,-1,3,nt,-6*,32*,7,+,63*,56*
Cc1c2ccccc2cc[n+]1CCCS(=O)(=O)[O-],-2,1,-2,-0.025,-5,-7,nt,nt,nt
Cc1ccc2nc(/C(C#N)=C\c3ccc(N4CCOCC4)o3)[nH]c2c1,8,-93,12,-6.6,24*,8,+,31*,44*
COc1ccc(C(=O)/C=C/c2ccccc2OC)c(OC(=O)c2ccc([N+](=O)[O-])cc2)c1,6,-1,-11,0.091,-1,-4,nt,nt,nt
CCOC(=O)[C@H]1[C@H]2COc3ccccc3[C@@H]2N2C(=O)c3c(C)cc(C)cc3NC(=O)[C@@]12C,-8,10,nt,nt,-12,-2,nt,nt,nt
Cc1ccc(-c2nc3cnccn3c2Nc2ccccc2)o1,7,-12,nt,-3.9*,25*,11,i,39*,84*
O=C(/C=C/c1ccccc1Cl)c1cccnc1,-5,3,5,-4.2*,71*,-6,+,100*,102*
CCOC(=O)C(=Cc1cc(=O)c(OC)co1)C(=O)OCC,1,15,11,-4*,24*,1,+,76*,90*
O=c1[nH]sc2ccccc12,8,3,nt,-3.8*,65*,3,+,66*,109*
COc1cccc(/C=C/C(=O)c2cccc([N+](=O)[O-])c2)c1,1,94*,-2,-4.5*,64*,-7,+,97*,97*
COc1ccccc1C(C[N+](=O)[O-])c1c(N)n(C)c(=O)n(C)c1=O (configuration not stated),nt,2,nt,-3.5*,39*,0,?,33*,65*
CCN(C(=O)COC(=O)/C=C/c1ccc2c(c1)OCO2)c1c(N)n(Cc2ccccc2)c(=O)[nH]c1=O,-1,-6,nt,nt,0,-4,nt,nt,nt
Cc1nn(CC(=O)N2c3ccccc3NC(=O)C2(C)C)c(C)c1[N+](=O)[O-],3,7,6,-0.49,1,-2,nt,nt,nt
Cc1cccc(N=Nc2ccc(O)c3ncccc23)c1,-8,9,6,-0.031,-2,-12,nt,nt,nt
Cc1cc(C)n(C(=O)CCCCCCCC(=O)n2nc(C)cc2C)n1,-5,0,6,-0.59,2,-12,nt,nt,nt
O=C(c1ccco1)N1CCN(C(=O)c2cnn(-c3ccc(F)cc3)c2-n2cccc2)CC1,-1,nt,nt,nt,7,-3,nt,nt,nt
SMILES,TLR9-MyD88 block,B2AR ag,TLR4 MyD88 comp,Dynein cargo inh,ABHD5 PLIN5 PPI,NOD2-RIPK2 inh,Dynein inh conf,ABHD5-PLIN5 conf,HNF4 split-luc
CC1=NOC(=O)/C1=C\c1ccc(-c2ccc(Br)cc2)o1,4,83*,4,-4.1*,38*,5,?,93*,106*
CCOc1cc(/C=C2\C(=O)N(Cc3ccco3)C(C)=C2C(=O)OC)ccc1O,3,24,-3,-4.4*,52*,-1,+,37*,63*
CC(=O)OC[C@@H]1CN(Cc2ccccc2)C[C@H](n2cnc3c(N(C)C(C)C)ncnc32)O1,nt,nt,nt,nt,0,-15,nt,nt,nt
Cn1c(=O)c2ccccc2n2c(=S)[nH]nc12,-7,-2,nt,nt,-11,-10,nt,nt,nt
C=C1C(=O)[C@@]23[C@H](O)C[C@@H]4C(C)(C)CC[C@H](O)[C@@]4(C)[C@@H]2CC[C@@H]1[C@H]3O,-6,46*,-4,-5.5*,53*,20,+,85*,78*
COc1cccc(C(=O)Oc2ccccc2/C=C\C(=O)c2cc3ccccc3o2)c1,5,11,12,-4*,83*,10,+,99*,101*
Cc1[nH]c2ccc(C(=O)OC(C)C(=O)NC3(C#N)CCCCC3)cc2c1C (configuration not stated),-1,1,nt,nt,-9,3,nt,nt,nt
O=C(/C=C/c1ccc(Cl)cc1)c1cccnc1,0,-9,8,-5.1*,80*,4,+,96*,100*
COc1cccc(/C=C/C(=O)c2cccc([N+](=O)[O-])c2)c1OC,1,17,13,-5.3*,85*,2,+,101*,97*
COc1ccc(C)cc1NS(=O)(=O)c1ccc(NC(=O)CN(c2cc([N+](=O)[O-])ccc2C)S(C)(=O)=O)cc1,4,2,-19,0.52,21,-10,nt,nt,nt

# High-throughput results deposited in PubChem BioAssay by several laboratories.
